Measured values: PubChem BioAssay AID2300 (The Scripps Research Institute Molecular Screening Center, 2010)
Among all 320,000 compounds or so, about 380 (0.12%) were called active.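 How the source made its calls: active means percent inhibition above the cutoff of mean plus 3 SD of all tested compounds, set per screening campaign (cut at about 20% in these data); inactive means the rest.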 The entries come from a sample that favours actives as a whole.

The compounds below were run against Photoreceptor-specific nuclear receptor (Homo sapiens) (UniProt Q9Y5X4) (assay: disruption of NR2E3 corepressor interaction – biochemical, TR-FRET, GST-NR2E3, biotin-RetCOR, NR2E3 agonist project, primary screen (AID 2300;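 further: 0% = DMSO wells and 100% = biotin wells as full block of FRET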)). Conditions: 1536-well, at 4.78 µM, stronger effect = higher value.
Outline: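 Material – GST-tagged NR2E3 plus biotinylated RetCOR corepressor · Quantity – NR2E3 fusion 1.35 nM · Times – 5 h incubation at 4 °C · Medium – pH 7.5 Tris-based buffer · Technique – TR-FRET, Eu(K)-anti-GST donor, streptavidin-D2 acceptor, ex 340, em 617/671 nm · Benchmarks – high control biotin, low control 0.6% DMSO · Format – 1536-well plates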

Sequence of Photoreceptor-specific nuclear receptor (Homo sapiens) (Q9Y5X4 whole entry, looked up, the tested form may be a part): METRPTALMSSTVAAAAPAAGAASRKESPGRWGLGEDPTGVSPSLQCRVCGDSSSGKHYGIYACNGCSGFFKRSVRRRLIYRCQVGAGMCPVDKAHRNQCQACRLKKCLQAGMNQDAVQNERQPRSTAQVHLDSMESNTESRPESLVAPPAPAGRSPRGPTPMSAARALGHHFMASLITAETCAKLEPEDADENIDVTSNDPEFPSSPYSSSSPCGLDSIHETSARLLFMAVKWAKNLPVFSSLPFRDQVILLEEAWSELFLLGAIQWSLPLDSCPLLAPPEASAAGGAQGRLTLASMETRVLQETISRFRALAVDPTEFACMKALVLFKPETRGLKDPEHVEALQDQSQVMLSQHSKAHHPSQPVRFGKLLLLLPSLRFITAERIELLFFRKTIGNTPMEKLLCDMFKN

Inhibition of corepressor binding, active:
Cc1cccc(NC(=O)c2sc3nc(N4CCOCC4)c4c(c3c2N)CCCC4)c1 27.8%, C=CCOc1cccc(C2C(C(=O)c3ccc(C)o3)=C(O)C(=O)N2CCCn2ccnc2)c1 (stereo not drawn) 25.8%, CC(C)c1ccc(C2C(C(=O)c3ccco3)=C(O)C(=O)N2CC2CCCO2)cc1 (stereo not drawn) 22.2%, N#Cc1ccccc1Sc1ccccc1C(=O)OCC(=O)NC1CCCCC1 26.6%, N#Cc1c(N)nc2c3c(sc(=N)c2c1N)NC(=O)CC3c1ccccc1Cl (stereo not drawn) 27.7%, O=C(Oc1ccccc1)Oc1ccc2c(c1)oc(=O)c1ccccc12 26%

Inhibition of corepressor binding, inactive:
CC(C)CN(C(=O)CSc1nncn1C)C1CCS(=O)(=O)C1 (stereo not drawn) 2.15%, CCOC(=O)c1ccc(N=C2SC(C(=O)NC)CC(=O)N2CCc2ccccc2)cc1 (stereo not drawn) -2.67%, COC(C)(C)[C@]12CC(O)(C(C)C)ON1[C@H]1CCCCC1N2O (stereo partly drawn) -1%, O=C(/C=C/c1cccc([N+](=O)[O-])c1)NCCSCc1ccco1 0.28%, CCN(C(=O)COC(=O)/C=C/c1nc2ccccc2s1)C1CCS(=O)(=O)C1 (stereo not drawn) -1.91%, COc1cc([C@H](Cc2ccccc2)NC(C)=O)oc(=O)c1 -1.34%, Cc1coc2c(O)cc3c(c12)OC1(N2CCCCC2)C(=O)NCCCC31 (stereo not drawn) -2.68%, COc1ccc(CNC(=O)CN(Cc2ccc(Cl)cc2)S(C)(=O)=O)cc1 -2.12%, O=C(C1=C(O)C(=O)N(Cc2ccccc2)C1c1ccco1)c1ccco1 (stereo not drawn) 13%, O=C(Nc1nccs1)C1CCN(S(=O)(=O)c2ccc(Cl)c(C(F)(F)F)c2)CC1 5.22%, O=C(OCC1O[C@@H](OC(=O)c2cc(O)c(O)c(O)c2)[C@@H](OC(=O)c2cc(O)c(O)c(O)c2)[C@@H](OC(=O)c2cc(O)c(O)c(O)c2)[C@@H]1OC(=O)c1cc(O)c(O)c(O)c1)c1cc(O)c(O)c(O)c1 (stereo partly drawn) 11.9%, Cn1c(=O)c(=O)n(C)c2cc(S(=O)(=O)CCC(=O)N3CCCCC3)ccc21 1.89%, C=C1c2c(Cl)ccc(O)c2C(O)=C2C(=O)[C@]3(O)C(O)=C(C(N)=O)C(=O)[C@@H](N(C)C)[C@@H]3[C@@H](O)C12 (stereo partly drawn) 3.15%, Cc1ccc(CC(=O)Nc2ccc(S(=O)(=O)N3CCOCC3)cc2)cc1C 1.54%, O=C(CNCc1ccco1)Nc1cc(S(=O)(=O)N2CCOCC2)ccc1N1CCCC1 6.04%, O=C1NC(c2ccccc2)=NC1(Nc1ccccn1)C(F)(F)F (stereo not drawn) 0.74%, Oc1c(Br)cc(/C=N/NC(=S)NCC2CCCO2)cc1Br (stereo not drawn) 1.11%, Cc1cc(C)c(C)c(S(=O)(=O)N2CCN(C(=O)c3ccc4c(=O)n5c(nc4c3)CCC5)CC2)c1C -2.52%, CC(=O)N1CCSc2ccc(S(=O)(=O)N3CCC(C)CC3)cc21 -0.82%, COc1cccc(CNC(=O)c2cccnc2Sc2ccc(Cl)cc2)c1 0.2%, NNC(=O)CSc1nnc(-c2ccccc2)n1-c1ccccc1 3.63%, NC(=O)c1cc(S(=O)(=O)NCCCc2ccco2)cs1 2.54%, CCC1(CC)Cc2ccccc2-c2nc(CCl)[nH]c(=O)c21 -2.67%, O=C(COc1ccc2c3c(c(=O)oc2c1)CCCC3)NCC(O)c1ccccc1 (stereo not drawn) 1.28%, Cc1ccc(CN2CCN(Cc3ccc(OCCO)cc3)CC2CCO)o1 (stereo not drawn) 3.85%, CSc1nc2c(c(=O)[nH]1)C(c1cccc(Cl)c1Cl)CC(=O)N2 (stereo not drawn) 5.66%, C=CCNC(=O)CSc1nc2sc(C)c(C)c2c(=O)[nH]1 -1.07%, CC(NC(=O)c1ccc(S(=O)(=O)Nc2ccccc2)cc1)c1ccc(S(N)(=O)=O)cc1 (stereo not drawn) 2.43%, CCCOC(=O)c1c(NC(=O)c2cnn3c2NC(c2ccccc2)CC3C(F)(F)F)sc2c1CCCC2 (stereo not drawn) 0.87%, Fc1ccc(CNc2nc3ccccc3n3nnnc23)cc1 -0.09%, CN(Cc1ccccc1Cl)C(=O)C1CCC(=O)N(CCc2cccc(F)c2)C1 (stereo not drawn) -0.98%, Cc1nc(SCC(=O)NC2CCCC2)[nH]c(=O)c1C -2.03%, CC1(C)CN(c2ccc(-c3ccnc4ncnn34)cc2)C1=O -0.76%, FC(F)Oc1ccccc1NC(=S)Nc1cccc(Cl)c1Cl 3.12%, COc1cc2[nH]c(=S)n(CCN3CCCCC3C)c(=O)c2cc1OC (stereo not drawn) 0.84%, O=C(Cn1cncn1)N/N=C/c1c2ccccc2cc2ccccc12 -7.82%, CSc1sc(C(=O)NC(=O)NCc2cccnc2)c(C)c1-c1ccon1 -5.08%, CCCC(=O)n1nc(NCc2ccc(OC)cc2)nc1NCc1ccc(OC)cc1 -0.61%, O=S(=O)(Nc1n[nH]c(C(F)(F)F)n1)c1ccccc1 6.01%, COc1cc2[nH]c(=S)n(Cc3ccc(F)cc3)c(=O)c2cc1OC -2.77%, C/C(=N/NC(=O)CSc1ccccn1)c1ccc([N+](=O)[O-])cc1 3.53%, O=[N+]([O-])/C(N=Nc1ccccc1)=N\Nc1ccccc1 -0.3%, O=C(NCC(c1ccco1)N1CCc2ccccc21)c1cccc(F)c1 (stereo not drawn) -1.2%, CCc1ccc(CN(C)C(=O)C2CCC(=O)N(Cc3cccc(OC)c3)C2)nc1 (stereo not drawn) -4.58%, Cc1cc(NC(=O)Nc2ccccc2[N+](=O)[O-])no1 0.41%, CCc1ccc(NC(=O)CN2CCC(C(=O)c3ccc(OC)cc3)CC2)cc1 4.08%, NS(=O)(=O)c1ccc(NC2=CC(c3ccc(F)cc3)N(c3ccc(S(N)(=O)=O)cc3)C2=O)cc1 (stereo not drawn) 1.09%, CCOc1ccccc1Nc1ccc(C(=O)O)cc1[N+](=O)[O-] 0.59%, Cc1ccc(Sc2ccncc2S(N)(=O)=O)cc1 0.79%, Cc1ccc(Nc2nc(Cl)c(C=O)s2)cc1 3.15%, CC1(C)C2CCC1(CS(=O)(=O)NCCc1c[nH]c3ccccc13)C(=O)C2 (stereo not drawn) -2.06%, CCc1nn(CCCC(=O)NCc2ccc(C)cc2)c(=O)c2cc3occc3n12 1.62%, CN(C(=O)CN1C(=O)NC(C)(CCc2ccccc2)C1=O)c1ccccc1 (stereo not drawn) 3.26%, COc1cccc(N2C(=O)CN(Cc3ccccc3)C2=S)c1 -3.57%, Cc1ccc(CN(N=Nc2nonc2N)c2nonc2N)c(C)c1 -0.3%, CSc1sc(C)cc1C1C(C#N)=C(N)N(c2cccnc2)C2=C1C(=O)CCC2 (stereo not drawn) 0.82%, O=c1[nH]c(CCl)nc2cc(-c3ccc(Cl)cc3)sc12 1.58%, CC(C)CCNC(=O)C1CCCN(S(=O)(=O)c2ccc(F)cc2)C1 (stereo not drawn) 2.4%, CN(CC(=O)NCc1ccc2c(c1)OCO2)CC(=O)Nc1ccc(F)c(F)c1F 1.07%, CCOc1ccc(C(=O)Nc2cc(Cl)ccc2-n2cncn2)cc1OC 1.32%, CCOC(=O)N1CCC(=NNC(N)=O)CC1 0.68%, CN(C(=O)CSc1nnc(-c2ccc(C(C)(C)C)cc2)n1C)C1CCS(=O)(=O)C1 (stereo not drawn) -0.57%, CC(=O)COc1ccc2c(-c3ccccc3)cc(=O)oc2c1 3.24%, COc1ccccc1C(C)NC(=O)Cc1ccsc1 (stereo not drawn) 2.21%, CCOc1ccccc1N(CC(=O)NC1CCCCC1)C(=O)CCCC(=O)Nc1ccccn1 2.15%, CC(C)C[C@@H](N)c1nnc(SCC(=O)c2ccc(Cl)cc2)o1 -0.27%, Cc1ccc(C(=O)Nc2ccc(C)c(S(=O)(=O)N(C)C)c2)s1 -3.92%, N#C/C(=C/c1ccc(Cl)cc1)NC(=O)c1ccccc1 0.97%, COc1ccc(C2CC(=O)Nc3sc(=N)c4c(N)c(C#N)c(N)nc4c32)cc1OC (stereo not drawn) -3.58%, N#C/C(C(=S)Nc1ccccc1)=C1/NN=C(N2CCOCC2)N1c1ccccc1 -1.05%, CCCOc1ccc(C2C(C(=O)c3ccc(C)o3)=C(O)C(=O)N2CCCn2ccnc2)cc1 (stereo not drawn) 11.4%, O=C(CNC(=O)c1ccc(Br)o1)NCC1CCCO1 (stereo not drawn) 1.48%, Cc1ccc2c(c1)N(CC(=O)N1CCC(C)CC1)C(=O)c1cccnc1O2 3.77%, O=C(Nc1ccccc1Cl)NC1(C(=O)N2CCOCC2)CCCCC1 1.2%, CCN1CCN(C(=O)C2(NC(=O)Nc3cccc(F)c3)CCCCC2)CC1 2.38%, COc1cc(C2C3C(=O)N(c4ccccc4)C(=O)C3ON2c2ccccc2)ccc1O (stereo not drawn) 1.53%, COCC(=O)N1CCCC(C(=O)c2ccc(C(F)(F)F)cc2)C1 (stereo not drawn) 3.84%, COC(=O)[C@]1(C)N[C@H](c2ccc(-c3ccc(Cl)c(Cl)c3)cc2)[C@@H]2C(=O)N(C)C(=O)[C@@H]21 -0.27%, COC(=O)C1(C)NC(c2ccccc2OC)C2C(=O)N(c3ccccc3)C(=O)C21 (stereo not drawn) 1.42%, C=CCOc1cccc(C2C(C(=O)c3ccc(C)o3)=C(O)C(=O)N2c2nnc(C)s2)c1 (stereo not drawn) 14.1%, COc1ccccc1C(=O)Nc1ccnn1C1CCN(Cc2cnn(C)c2)CC1 -1.2%, Cn1cc(CN2CCCC(CO)C2)c(-c2ccc(Oc3ccccc3)cc2)n1 (stereo not drawn) -0.36%, Cc1ccn2c(c1)nc(=O)c1cc(S(=O)(=O)N3CCC(C)CC3)ccc12 2.72%, CCCCC(=O)Nc1c2c(nn1-c1ccc([N+](=O)[O-])cc1)CS(=O)(=O)C2 2.14%, O=C(c1ccc(Br)o1)N(c1ccccn1)C1CCCCC1 -1.56%, O=C(COC(=O)CNS(=O)(=O)c1ccc(F)c(F)c1F)NC1CCCC1 1.54%, O=c1[nH]cccc1-c1nc2ccccc2n1Cc1ccc(Cl)cc1 5.14%
